Compound activity deposited in PubChem BioAssay by Johns Hopkins Ion Channel Center.
Shown are actives, neighbours in structure and some others; about 3% of the full set was active somewhere.
TRPC4 agonist = activators of mouse TRPC4 channel. AID 2237. Q9QUQ5. 310,000 tested, 0.49% active. HEK293 TRPC4beta/mu-opioid, Fluo4 calcium fluorescence; stronger effect = higher value. B-score at 10 µM;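 active = B-score above 5 SD of library B-scores, and initial fluorescence ratio not above library mean plus 5 SD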;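 also: positive B-score marks a calcium rise read as TRPC4 activation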
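Test system: HEK293 cells stably co-expressing mouse TRPC4beta and mu-opioid receptor | Schedule: Fluo4 dye loading 45 min at room temperature, 110 s recording | Measured by: Kinetic Fluo4 calcium fluorescence, 5 s baseline at 1 Hz | Evaluation: B score of integrated ratio | Controls: Buffer (low) and maximal DAMGO (high)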
TRPC6 inh = mouse TRPC6 channel inhibition; 310,000 tested, 1.1% active; B-score at 10 µM; Q61143; HEK293-TRPC6, membrane potential dye, ACh-evoked depolarization; stronger effect = lower value;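 active = B-score under library mean minus 3 SD, initial fluorescence not abnormally high, positive integrated signal ratio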;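 also: B-score derived from integrated fluorescence ratio over the kinetic read; more negative B-score means stronger inhibition of depolarization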
Target sequence (Q61143 whole entry, looked up): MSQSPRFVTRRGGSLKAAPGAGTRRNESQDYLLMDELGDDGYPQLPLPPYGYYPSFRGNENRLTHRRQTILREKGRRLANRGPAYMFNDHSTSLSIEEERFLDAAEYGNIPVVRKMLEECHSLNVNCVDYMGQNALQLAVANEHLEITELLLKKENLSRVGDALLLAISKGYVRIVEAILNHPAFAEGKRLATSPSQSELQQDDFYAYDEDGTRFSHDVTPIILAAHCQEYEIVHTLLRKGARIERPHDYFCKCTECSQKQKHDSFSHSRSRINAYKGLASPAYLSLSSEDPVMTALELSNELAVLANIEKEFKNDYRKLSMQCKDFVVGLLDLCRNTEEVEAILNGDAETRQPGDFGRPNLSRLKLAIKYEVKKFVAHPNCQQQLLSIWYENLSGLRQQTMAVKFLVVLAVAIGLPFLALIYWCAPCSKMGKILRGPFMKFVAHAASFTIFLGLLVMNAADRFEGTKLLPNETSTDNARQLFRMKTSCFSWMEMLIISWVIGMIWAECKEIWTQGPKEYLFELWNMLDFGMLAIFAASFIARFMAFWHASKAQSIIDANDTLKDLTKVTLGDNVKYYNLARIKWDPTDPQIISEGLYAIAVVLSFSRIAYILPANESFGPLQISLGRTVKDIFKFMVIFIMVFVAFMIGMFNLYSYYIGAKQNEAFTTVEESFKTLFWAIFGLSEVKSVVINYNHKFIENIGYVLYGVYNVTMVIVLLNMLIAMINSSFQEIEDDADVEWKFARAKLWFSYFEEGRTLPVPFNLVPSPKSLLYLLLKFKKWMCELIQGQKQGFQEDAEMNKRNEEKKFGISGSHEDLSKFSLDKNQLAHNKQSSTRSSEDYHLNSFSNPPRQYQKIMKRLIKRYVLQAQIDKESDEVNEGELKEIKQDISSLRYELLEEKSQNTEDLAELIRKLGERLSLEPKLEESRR
TRPC4 PAM = TRPC4 (mouse) allosteric potentiation | Q9QUQ5 | HEK293 TRPC4beta/mu-opioid, DAMGO EC20, Fluo-4 Ca2+ flux; stronger effect = higher value | B-score at 10 µM | 310,000 tested, 0.42% active;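 active = B-score of calcium response area above 5 SD of library B-scores, with initial fluorescence ratio within 5 SD of library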;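 also: B-score of integrated fluorescence ratio over time as area under calcium response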
TRPC6 activator = activates the mouse TRPC6 cation channel; Q61143; 310,000 tested, 0.13% active; AID 2550; B-score at 10 µM; HEK293-TRPC6 membrane potential dye fluorescence; stronger effect = higher value;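 active = B-score of the integrated fluorescence ratio above library mean plus 3 SD, and starting fluorescence ratio within library mean plus 5 SD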;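 also: higher score means more depolarization so channel activation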
TRPC4 inh = inhibitors of mouse TRPC4 channel. Q9QUQ5. HEK293 TRPC4beta/mu-opioid, DAMGO-evoked Fluo4 calcium flux; stronger effect = lower value. B-score at 10 µM. 300,000 tested, 0.39% active. AID 2247;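 active = B-score over 3 SD under the library average, no early fluorescence shift, positive overall ratio signal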
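Assay system: HEK293 cells with stable TRPC4beta plus mu-opioid receptor expression; Probe or stimulus: DAMGO in two steps, submaximal then maximal; Dosing: single-point compound dosing; Measured by: Fluo4 calcium-dye fluorescence, kinetic read; Read-out basis: B score from integrated Fluo4 fluorescence ratio.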
Kir21 inh = blocks the mouse Kir2.1 inward-rectifier potassium channel. P35561. HEK293-Kir2.1, FluxOR thallium flux fluorescence; stronger effect = lower value. B-score at 10 µM. 310,000 tested, 0.85% active;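 active = fluorescence ratio B-score at or below minus 3 SD of library scores, with starting-brightness B-score within 2 SD, cut at about -4.2 in these data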;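 also: channel flux triggered by added potassium and thallium sulfate stimulus; B-score of peak minus minimum fluorescence over baseline after thallium stimulus; more negative B-score means stronger Kir2.1 block with less thallium influx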
Numbers without * were called inactive; i = inactive; . = no result shown.

SMILES | TRPC4 agonist | TRPC6 inh | TRPC4 PAM | TRPC6 activator | TRPC4 inh | Kir21 inh
COC(=O)C1=C(COc2ccccc2)NC(=O)NC1c1ccc(Cl)cc1 (stereo unspecified) | i | i | 11* | i | i | -1.05
COc1ccc(OC)c2c1C(=O)C(Cl)=C(Cl)C2=O | i | i | i | i | i | -4.35*
O=C(NCC[C@@H]1C[C@@H]2C=C[C@H]1C2)c1cc(COc2ccc(F)cc2F)on1 | i | i | i | i | i | 0
CC(C)(C)OC(=O)N1CCC(c2cc(=O)n3[nH]cc(C(=O)NC4CCCC4)c3n2)CC1 | i | i | i | i | i | 1.27
COc1ccccc1N1CCN(C(=O)c2ccc3c(c2)NC(=O)C(CSCc2ccccc2C)N3)CC1 (stereo unspecified) | i | -8.77* | i | i | i | -0.15
CCCCCOc1ccc(C2C(C(=O)c3ccc(C)o3)=C(O)C(=O)N2c2cc(C)on2)cc1 (stereo unspecified) | i | i | i | i | i | -0.48
Cc1ccc(-c2cc(C(=O)Nc3nccs3)c3ccccc3n2)o1 | i | i | i | i | -7* | 0.31
O=C(c1cccc(C(F)(F)F)c1)C1CCCN(C(=O)/C=C/c2cnc[nH]2)C1 (stereo unspecified) | i | i | i | i | i | -0.48
CCCCCCCCC1=NCCc2c1[nH]c1ccccc21 | i | i | i | i | i | -7.81*
Cc1ccc2cc(C(c3nnnn3C3CCCC3)N3CCOCC3)c(=O)[nH]c2c1C (stereo unspecified) | i | i | i | i | i | 0.5
CC1=NN(c2ccccc2)C(=O)/C1=C/c1cccs1 | i | i | i | i | i | -0.33
Fc1ccc(Nc2ncnc3sc4c(c23)CCC4)cc1F | i | i | i | i | i | 0.01
N#Cc1ccncc1Sc1ccc(Cl)cc1 | i | i | i | i | i | -0.77
CCN1CCN(C(c2cccs2)C(C)NC(=S)Nc2cc(C)ccc2C)CC1 (stereo unspecified) | i | i | i | i | i | -5.52*
CNC(=S)N1N=C(c2ccccc2)CC1c1ccc(OC)c(OC)c1 (stereo unspecified) | i | i | 11* | i | i | 0
Cc1ccc(C(=O)N2CCCC(C(=O)c3ccc(Cl)cc3C)C2)cn1 (stereo unspecified) | i | i | i | i | i | -2.22
CCOC(=O)c1cc2c(=O)n3ccccc3nc2n(CCOC)c1=NC(=O)C(C)(C)C | 152* | i | i | i | i | 0.08
CCCn1c(N2CCN(S(=O)(=O)Cc3ccccc3)CC2)nc2ccccc21 | i | i | 22* | i | i | -0.47
Cc1cc(C)n(-c2nc3ccccc3n3cnnc23)n1 | i | i | i | i | i | 0
CCOC(=O)c1ccc(NC(=O)COc2ccccc2CNC2CCCC2)cc1 | i | i | i | i | i | -1.3
COc1cc(OC)c(C2N(c3ccc(Cl)cc3)C(=O)C3CCCN32)cc1OC (stereo unspecified) | i | i | 12* | i | i | 0
CCOC(=O)C1CCN(C(=O)CSc2nc3ncccc3[nH]2)CC1 | i | i | i | i | i | -0.48
Cc1cc(SCC#N)nc2ccccc12 | i | i | i | i | -6* | -1.15
Cc1cc2ccccn2c1C(=O)c1ccccc1F | i | i | i | i | i | -0.37
N=c1c2c(-c3ccccc3)c(-c3ccccc3)n(Cc3ccco3)c2ncn1CCCN1CCOCC1 | i | i | i | i | i | -7.1*
SMILES | TRPC4 agonist | TRPC6 inh | TRPC4 PAM | TRPC6 activator | TRPC4 inh | Kir21 inh
CCc1[nH]nc(C(=O)N/N=C/c2ccncc2)c1C | i | i | i | i | i | -0.5
COCCN=C1N[C@@H](c2cccc(C(F)(F)F)c2)C(C(=O)OC)=C(C)N1Cc1ccccc1 | i | i | i | i | i | -4.05
CCc1nc(C)cn1S(=O)(=O)c1cc(C)c(OC)cc1C | i | i | i | i | i | -5.23*
CC(C)c1ccc(N2CC(C)(C)C2=O)cc1 | i | i | i | i | i | -1.52
CCCN(C(=O)c1ccco1)c1nnc(-c2ccccc2C)s1 | i | i | i | i | i | -1.3
C#CCOc1ccccc1CNC1CCN(Cc2ccccc2)CC1 | i | i | i | i | i | -4.4*
CCCCOCCCNc1ncnc2c1[nH]c1ccccc12 | i | i | i | i | i | -9.62*
COc1cccc(N2CCN(C(=O)CN(C)S(=O)(=O)c3ccc4c(c3)c(=O)n(C)c(=O)n4C)CC2)c1 | i | i | i | i | i | 1.09
CC(C)c1cccc(C(C)C)c1OCCCCCN1CCOCC1 | i | i | i | i | i | -5.11*
CCOC(=O)c1cc2c(=O)n3ccccc3nc2n(CCCOC)c1=NC(=O)c1cccnc1 | i | i | i | i | i | 1.77
CCC(=O)c1ccc(OCC(O)CNCCc2ccc(Cl)cc2)cc1 (stereo unspecified) | 59* | i | i | i | i | -3.05
O=C(Oc1cccc2c(O)cccc12)c1ccccc1 | i | i | i | i | i | -5.42*
N=c1c(C(=O)NC2CCCC2)cc2c(=O)n3ccccc3nc2n1CCCN1CCOCC1 | i | i | i | i | i | 0.53
Cc1ccccc1CSCC(=O)Nc1ccccc1-c1ccccc1 | i | i | i | i | i | -6.9*
N=c1sccn1CC(=O)Nc1ccccc1Sc1ccccc1 | i | i | i | i | i | -4.84*
COc1ccc(CNCC(O)(c2ccccc2)c2ccccc2)cc1OC | i | i | i | i | i | -0.84
CC1CN(S(=O)(=O)c2cccc(C(=O)N(Cc3nnc(-c4ccccc4Cl)o3)C3CC3)c2)CC(C)O1 (stereo unspecified) | i | i | i | i | i | 0.75
O=C(CN1CCCCCC1)Nc1ccc(Cl)cn1 | i | i | i | i | i | 0.01
C(=C\c1ccccc1)/CSc1nnc(-c2ccccn2)n1Cc1ccco1 | i | i | i | i | i | -7.92*
Cc1cc(C)c(C#N)c(N2CCN(Cc3ccccc3)CC2)n1 | i | i | i | i | i | -4.54*
CCCCCCCCCCOC(=O)Cn1c(COc2ccccc2OC)[n+](C)c2ccccc21 | i | i | i | i | i | -17.4*
CCOc1ccc(NS(=O)(=O)c2ccc(OC)c(C)c2)cc1 | i | i | i | i | i | -7.51*
COc1ccccc1NC(=O)CN1CCN(CC(=O)Nc2ccc(C)c(F)c2)CC1 | i | i | i | i | i | -0.71
CCC(=O)N1CCc2cc(Br)cc(S(=O)(=O)NCCCN(C)Cc3ccccc3)c21 | 82* | i | 40* | i | i | 0.21
